Experimental data: ChEMBL document CHEMBL1135643, “Synthesis and biological activity of strongly fluorescent tricyclic analogues of acyclovir and ganciclovir” (2002)
In brackets after ≈: the same amount, converted by molar mass.

What was measured:
Type in all cases: functional
[1] = Minimum inhibitory concentration against Herpes simplex Virus-2(196); conditions: Human alphaherpesvirus 2
In short: (§1)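 Confluent E6SM fibroblast monolayers were infected with 100 CCID50 of virus (1 CCID50 infects 50% of inoculated cultures). After 1 h adsorption, residual virus was removed and cultures were incubated with 2- to 5-fold serial dilutions of compound. Inhibition of virus-induced cytopathicity was scored once the virus-infected controls reached full CPE (day 3 post-infection).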

[2] = Minimum inhibitory concentration against Herpes simplex Virus-1 (KOS) (ACV); conditions: Human alphaherpesvirus 1; in short: as §1
[3] = Minimum inhibitory concentration against Herpes simplex Virus-2(G); in short: as §1
[4] = Minimum inhibitory concentration against Herpes simplex Virus-1(KOS); conditions: Human alphaherpesvirus 1; in short: as §1
[5] = Minimum inhibitory concentration against Herpes simplex Virus-1 (McIntyre); conditions: Human alphaherpesvirus 1; in short: as §1
[6] = Minimum cytotoxic concentration in E6SM fibroblast cells; conditions: Homo sapiens, read-out: Min cytotoxic concentration
[7] = Minimum inhibitory concentration against Herpes simplex Virus-2(Lyons); conditions: Human alphaherpesvirus 2; in short: as §1
[8] = Minimum inhibitory concentration against Herpes simplex Virus-1(F); conditions: Human alphaherpesvirus 1; in short: as §1

Compound | MIC [1] | MIC [2] | MIC ([3]; Human alphaherpesvirus 2) | MIC [4] | MIC [5] | MCC [6] | MIC [7] | MIC [8] | MIC ([3]; Human alphaherpesvirus 1)
O=C(Oc1ccccc1)Oc1ccc(-c2cn3c(O)c4ncn(COC(CO)CO)c4nc3n2)cc1 | 0.781 µM (≈ 0.384 µg/mL) | 19 µM (≈ 9.34 µg/mL) | 0.417 µM (≈ 0.205 µg/mL) | 0.008 µM (≈ 0.00393 µg/mL) | 0.781 µM (≈ 0.384 µg/mL) | 814 µM | 0.156 µM (≈ 0.0767 µg/mL) | 0.031 µM (≈ 0.0152 µg/mL) | –
O=C(Nc1ccc(-c2cn3c(O)c4ncn(COCCO)c4nc3n2)cc1)Oc1ccccc1 | 1.4 µM (≈ 0.645 µg/mL) | 174 µM (≈ 80.1 µg/mL) | 2.5 µM (≈ 1.15 µg/mL) | 1.1 µM (≈ 0.506 µg/mL) | 0.834 µM (≈ 0.384 µg/mL) | 869 µM | 1.4 µM (≈ 0.645 µg/mL) | 0.834 µM (≈ 0.384 µg/mL) | –
CC(=O)Nc1ccc(-c2cn3c(O)c4ncn(COCCO)c4nc3n2)cc1 | 25 µM (≈ 9.56 µg/mL) | 25 µM (≈ 9.56 µg/mL) | 8.4 µM (≈ 3.21 µg/mL) | 6.7 µM (≈ 2.56 µg/mL) | 25 µM (≈ 9.56 µg/mL) | 126 µM | 25 µM (≈ 9.56 µg/mL) | 5 µM (≈ 1.91 µg/mL) | –
CC(C)C(=O)Oc1ccc(-c2cn3c(O)c4ncn(COCCO)c4nc3n2)cc1 | 0.933 µM (≈ 0.384 µg/mL) | 583 µM (≈ 240 µg/mL) | 0.622 µM (≈ 0.256 µg/mL) | 0.56 µM (≈ 0.23 µg/mL) | 0.187 µM (≈ 0.0769 µg/mL) | 972 µM | 0.933 µM (≈ 0.384 µg/mL) | 0.311 µM (≈ 0.128 µg/mL) | –
CC(C)C(=O)Nc1ccc(-c2cn3c(O)c4ncn(COCCO)c4nc3n2)cc1 | 4.7 µM (≈ 1.93 µg/mL) | 780 µM (≈ 320 µg/mL) | 4.4 µM (≈ 1.81 µg/mL) | 2.8 µM (≈ 1.15 µg/mL) | 4.7 µM (≈ 1.93 µg/mL) | 975 µM | 4.7 µM (≈ 1.93 µg/mL) | 4.7 µM (≈ 1.93 µg/mL) | –
OCC(CO)OCn1cnc2c(O)n3cc(-c4ccc(O)cc4)nc3nc21 | 0.207 µM (≈ 0.0769 µg/mL) | 69 µM (≈ 25.6 µg/mL) | 0.96 µM (≈ 0.356 µg/mL) | 0.041 µM (≈ 0.0152 µg/mL) | 0.207 µM (≈ 0.0769 µg/mL) | 1080 µM | 0.207 µM (≈ 0.0769 µg/mL) | 0.041 µM (≈ 0.0152 µg/mL) | –
CC(C)C(=O)Oc1ccc(-c2cn3c(O)c4ncn(COC(CO)CO)c4nc3n2)cc1 | 0.87 µM (≈ 0.384 µg/mL) | 22 µM (≈ 9.71 µg/mL) | 0.116 µM (≈ 0.0512 µg/mL) | 0.116 µM (≈ 0.0512 µg/mL) | 0.174 µM (≈ 0.0768 µg/mL) | 906 µM | 0.174 µM (≈ 0.0768 µg/mL) | 0.035 µM (≈ 0.0155 µg/mL) | –
O=C(Oc1ccccc1)Oc1ccc(-c2cn3c(O)c4ncn(COCCO)c4nc3n2)cc1 | 0.832 µM (≈ 0.384 µg/mL) | 694 µM (≈ 320 µg/mL) | 0.83 µM (≈ 0.383 µg/mL) | 0.832 µM (≈ 0.384 µg/mL) | 0.166 µM (≈ 0.0766 µg/mL) | 867 µM | 0.832 µM (≈ 0.384 µg/mL) | 0.166 µM (≈ 0.0766 µg/mL) | –
OCCOCn1cnc2c(O)n3cc(-c4ccc(O)cc4)nc3nc21 | 0.375 µM (≈ 0.128 µg/mL) | 234 µM (≈ 79.9 µg/mL) | 0.675 µM (≈ 0.23 µg/mL) | 0.675 µM (≈ 0.23 µg/mL) | 0.225 µM (≈ 0.0768 µg/mL) | 703 µM | 0.225 µM (≈ 0.0768 µg/mL) | 0.225 µM (≈ 0.0768 µg/mL) | –
CC(=O)Oc1ccc(-c2cn3c(O)c4ncn(COC(CO)CO)c4nc3n2)cc1 | 0.186 µM (≈ 0.0769 µg/mL) | 23 µM (≈ 9.51 µg/mL) | 97 µM (≈ 40.1 µg/mL) | 0.049 µM (≈ 0.0203 µg/mL) | 0.186 µM (≈ 0.0769 µg/mL) | 968 µM | 0.186 µM (≈ 0.0769 µg/mL) | 0.062 µM (≈ 0.0256 µg/mL) | –
NC(=O)Nc1ccc(-c2cn3c(O)c4ncn(COCCO)c4nc3n2)cc1 | 8.3 µM (≈ 3.18 µg/mL) | 126 µM (≈ 48.3 µg/mL) | 15 µM (≈ 5.75 µg/mL) | 15 µM (≈ 5.75 µg/mL) | 5 µM (≈ 1.92 µg/mL) | 209 µM | 8.3 µM (≈ 3.18 µg/mL) | 5 µM (≈ 1.92 µg/mL) | –
CC(=O)Oc1ccc(-c2cn3c(O)c4ncn(COCCO)c4nc3n2)cc1 | 0.2 µM (≈ 0.0767 µg/mL) | 626 µM (≈ 240 µg/mL) | – | 0.601 µM (≈ 0.23 µg/mL) | 0.2 µM (≈ 0.0767 µg/mL) | 1040 µM | 0.2 µM (≈ 0.0767 µg/mL) | 0.2 µM (≈ 0.0767 µg/mL) | 0.601 µM (≈ 0.23 µg/mL)
Nc1nc2c(ncn2COCCO)c(=O)[nH]1 [ACYCLOVIR] | 1 µM (≈ 0.225 µg/mL) | 249 µM (≈ 56.1 µg/mL) | 0.242 µM (≈ 0.0545 µg/mL) | 0.341 µM (≈ 0.0768 µg/mL) | 0.341 µM (≈ 0.0768 µg/mL) | 1780 µM | 1 µM (≈ 0.225 µg/mL) | 0.341 µM (≈ 0.0768 µg/mL) | –
Nc1nc2c(ncn2COC(CO)CO)c(=O)[nH]1 [GANCICLOVIR] | 0.1 µM (≈ 0.0255 µg/mL) | 7.5 µM (≈ 1.91 µg/mL) | 0.06 µM (≈ 0.0153 µg/mL) | 0.03 µM (≈ 0.00766 µg/mL) | 0.04 µM (≈ 0.0102 µg/mL) | 392 µM | 0.045 µM (≈ 0.0115 µg/mL) | 0.045 µM (≈ 0.0115 µg/mL) | –
